Compound activity from PubChem BioAssay.
RGS4 block: inhibitors of human RGS4; HEK293 M3R/RGS4 inducible, Fluo-4 calcium flux; stronger effect = higher value; triggered by carbachol at its EC20; AID 463165; B-score at 10 µM; hit rate 0.45% among 310,000; P49798;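 active = B-score, a plate-corrected calcium signal, over three deviations above library mean, with baseline fluorescence within five deviations of library mean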;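 also: RGS4 expression induced by doxycycline in cells with stable M3 receptor; B-score is computed from the integrated fluorescence ratio over baseline after carbachol; higher B-score means a larger calcium signal and so more RGS4 inhibition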
Target sequence (P49798 whole entry, looked up): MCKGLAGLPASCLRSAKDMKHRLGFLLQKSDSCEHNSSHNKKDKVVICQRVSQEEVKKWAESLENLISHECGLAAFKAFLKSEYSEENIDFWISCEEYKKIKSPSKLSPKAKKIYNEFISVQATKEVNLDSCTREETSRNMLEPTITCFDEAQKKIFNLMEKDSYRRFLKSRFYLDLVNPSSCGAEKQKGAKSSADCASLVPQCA
MrgX1 ag: human MrgX1 receptor agonism, primary screen; Q96LB2; hit rate 0.44% among 310,000; AID 588627; B-score at 10 µM; MrgX1-HEK293 cells, Fluo-4 calcium fluorescence, agonist mode; stronger effect = higher value;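 active = calcium response B-score plate-corrected fluorescence ratio at least 3 library SD, with starting fluorescence B-score inside 5 SD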
Target sequence (Q96LB2 whole entry, looked up): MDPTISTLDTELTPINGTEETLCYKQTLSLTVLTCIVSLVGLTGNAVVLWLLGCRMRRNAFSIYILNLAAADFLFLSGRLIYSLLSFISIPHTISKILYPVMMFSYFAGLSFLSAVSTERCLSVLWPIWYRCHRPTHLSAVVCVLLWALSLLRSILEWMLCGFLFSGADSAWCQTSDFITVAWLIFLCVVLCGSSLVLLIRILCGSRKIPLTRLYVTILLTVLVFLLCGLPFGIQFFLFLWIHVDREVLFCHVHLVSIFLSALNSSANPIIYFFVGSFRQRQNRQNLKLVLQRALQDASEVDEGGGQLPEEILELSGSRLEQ
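System – MrgX1-expressing HEK293 cells · Incubation – cells plated overnight, dye loaded 0.5 h 37 °C, 0.5 h room temperature · Technique – kinetic Fluo-4 NW fluorescence of intracellular calcium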
RGS4 act: RGS4 potentiation or activation. HEK293 M3R/inducible RGS4, carbachol calcium flux Fluo4; stronger effect = lower value. B-score at 10 µM. hit rate 0.92% among 310,000. AID 463111;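 active = B-score of the integrated calcium signal more than 4 SD below the library mean, with starting fluorescence not abnormally high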;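 also: negative B-score means reduced calcium response which marks RGS4 activation or potentiation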
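Test system: HEK293 cells with stable M3R and inducible RGS4; also added: carbachol at ECmax as muscarinic agonist stimulus; schedule: dye loading 30 min 37 °C, buffer rest 30 min RT; technique: kinetic calcium fluorescence imaging with Fluo4-AM dye, 2 µM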
MrgX1 antag: antagonists of human MrgX1 receptor | Q96LB2 | MRGX1-HEK293 calcium flux, Fluo-4, BAM8-22 antagonism; stronger effect = lower value | B-score at 10 µM | hit rate 1.3% among 310,000;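 active = calcium-response B-score plate-corrected more than 3 library SD below zero, starting fluorescence within 5 deviations, no agonist response on first addition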;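 also: peak minus trough fluorescence over baseline after final BAM8-22 challenge near maximal dose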
MrgX1 PAM: allosterically activates human MrgX1 receptor signaling; Q96LB2; MrgX1-HEK293, Fluo-4 calcium flux, FDSS; stronger effect = higher value; B-score at 10 µM; hit rate 0.63% among 310,000;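 active = plate-corrected calcium response at least 3 library SD above typical, normal starting fluorescence, not activating the receptor alone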;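 also: compound read alongside a low EC10 to EC30 dose of BAM8-22 agonist; peak minus trough fluorescence over baseline measured at the second addition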
Kir21 inh: inhibitors of mouse Kir2.1 inward-rectifier potassium channel; hit rate 0.85% among 310,000; P35561; B-score at 10 µM; HEK293-Kir2.1, FluxOR thallium flux fluorescence; stronger effect = lower value;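 active = fluorescence ratio B-score at or below minus 3 SD of library scores, with starting-brightness B-score within 2 SD, cut at about -4.2 in these data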;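 also: channel flux triggered by added potassium and thallium sulfate stimulus; B-score of peak minus minimum fluorescence over baseline after thallium stimulus; more negative B-score means stronger Kir2.1 block with less thallium influx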
MrgX1 allo conf: confirmation of human MrgX1 receptor positive allosteric modulators; shares compounds with MrgX1 PAM; MrgX1-HEK293, Fluo-4 calcium fluorescence, FDSS; activation (ratio percentage), % at 10 µM; hit rate 13% among 1,200;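 active = ratio at least 3 SD above the weak peptide control, stable starting fluorescence, no direct agonism earlier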;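 also: compound followed by low BAM8-22 agonist challenge near EC20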
HEK293 Ca flux: activity in parental HEK293 cells lacking MrgX1; fluorescence ratio F(max-min)/F0 at 10 µM; AID 624111; Fluo-4 calcium fluorescence, FDSS; hit rate 2% among 4,000; shares compounds with MrgX1 antag;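 active = duplicate-averaged calcium fluorescence ratio at least three times the standard deviation of buffer wells, a nonspecific response in parental cells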
HEK293 Ca counter: activity in parental HEK293 cells without MrgX1. shares compounds with MrgX1 antag. parental HEK293 calcium flux, Fluo-4 fluorescence ratio; stronger effect = higher value. fluorescence ratio F(max-min)/F0 at 10 µM. hit rate 0.4% among 4,000;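 active = calcium fluorescence ratio, averaged over duplicates, at least 3 SD of the buffer-well ratio, meaning a nonspecific response in receptor-free cells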;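 also: untransfected parental HEK293 lacking MrgX1 used as counterscreen for MrgX1 allosteric activators; fluorescence change taken during the second addition on a kinetic imager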
HEK293 Ca cntr2: activity in parental HEK293 cells lacking MrgX1 receptor | fluorescence ratio F(max-min)/F0 at 10 µM | Fluo-4 calcium fluorescence (FDSS); stronger effect = higher value | shares compounds with MrgX1 antag | hit rate 8.7% among 4,000;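 active = calcium fluorescence ratio at least three times the spread of buffer wells, meaning a non-specific response in parental cells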
An asterisk follows results filed as active; i = inactive; · = no result given. Shown are actives, neighbours in structure and some others; about 4.1% of the full set was active somewhere.

SMILES	RGS4 block	MrgX1 ag	RGS4 act	MrgX1 antag	MrgX1 PAM	Kir21 inh	MrgX1 allo conf	HEK293 Ca flux	HEK293 Ca counter	HEK293 Ca cntr2
O=C(OCn1nnc2ccccc2c1=O)c1ccc(N2CCOCC2)c([N+](=O)[O-])c1	i	i	i	i	i	2.4	·	·	·	·
O=C(O)COc1ccc(/C=C/C(=O)c2ccc(C3CCCCC3)cc2)cc1	i	i	i	i	i	0.88	·	·	·	·
CC(=O)NC(CC(=O)N(Cc1ccccc1)c1cccc(C)c1)c1ccccc1 (centres undefined)	i	i	i	i	8.6*	-1.2	i	i	i	99*
CCC(=O)Nc1cccc(NC(=O)c2ccc(C)c([N+](=O)[O-])c2)c1	i	i	i	i	i	-1.2	·	·	·	·
O=C(CSc1nc(-c2cccs2)cc(C(F)(F)F)n1)NCCCn1ccnc1	i	i	i	i	i	-1.8	·	·	·	·
Cc1cccc(CCNC(=O)CN(C)S(=O)(=O)c2ccc3c(c2)c(=O)n(C)c(=O)n3C)c1	i	i	i	i	i	-1.4	·	·	·	·
Cc1ccc(-c2cc(-c3n[nH]c(=S)n3C)c3ccccc3n2)cc1	i	i	i	i	11*	2.1	i	i	i	i
CSc1ccc(CN2CCC(N3CC(C)OC(C)C3)CC2)cc1 (centres undefined)	i	i	i	i	i	0.33	·	·	·	·
O=C(O)c1ccc(CSc2nc3ccccc3c(=O)n2-c2ccccc2)cc1	i	i	i	i	i	0.57	·	·	·	·
Cc1cc(C)n2c(SCC(=O)Nc3ccc(F)cc3)nnc2n1	i	i	i	i	14*	-0.04	i	i	i	i
N#CCc1cccnc1Sc1ccc(Cl)cc1	i	i	i	i	i	1.2	·	·	·	·
c1ccc2nc(-c3nccs3)ccc2c1	i	i	i	i	6.5*	0.74	i	i	i	i
CS(=O)(=O)C1=NSC2=NC(=O)/C(=C\c3ccc(OS(=O)(=O)c4ccccc4)cc3)C(=N)N21	i	i	i	i	30*	1.2	25%*	i	i	i
COc1ccc(-c2nnc(NC(=O)c3cc(C)on3)s2)cc1	i	i	i	i	8.2*	-0.43	i	i	i	i
CC(=O)c1ccc(S(=O)(=O)N2CCCc3ccccc32)cc1	i	i	i	i	i	-3.1	·	·	·	·
Cc1ccc(S(=O)(=O)CC(C)N2CCOCC2)c(S(=O)(=O)CC(C)N2CCOCC2)c1 (centres undefined)	i	i	i	i	i	1.5	·	·	·	·
Cc1ccc2c(c1)NC(=O)C(CC(=O)O)O2 (centres undefined)	i	i	i	i	8.1*	-2.3	i	i	i	i
Cc1ccccc1Nc1ncnc2c1cnn2-c1ccccc1	i	i	i	i	11*	-0.67	i	i	i	i
N#Cc1ccc(-c2nc3ccc(Br)cc3c(=O)n2O)cc1	i	i	i	i	i	0.17	·	·	·	·
O=C(C1CCC1)N1CCN(S(=O)(=O)c2cccc(F)c2)CC1	i	i	i	i	i	-0.01	·	·	·	·
Cc1ccn2c(NC3CCCC3)c(-c3ccccn3)nc2c1	i	i	i	i	12*	-1.6	i	i	i	i
COc1ccc2nc(NC(=S)N(C)C)sc2c1	i	i	i	i	12*	0.69	i	i	i	i
CC(C)[C@H]1CC[C@@H](C)C(C(=O)c2ccccc2)C1=O (some centres undefined)	i	i	i	i	i	0.3	·	·	·	·
Nc1ncnc2c1ncn2[C@@H]1O[C@H](CO)[C@@H](O)[C@@H]1O	i	i	i	i	i	-1.7	·	·	·	·
CCN1CCN(c2nc(Nc3ccc(NC(C)=O)cc3)nc(Nc3ccc(NC(C)=O)cc3)n2)CC1	i	i	i	i	29*	1.9	i	i	i	i
SMILES	RGS4 block	MrgX1 ag	RGS4 act	MrgX1 antag	MrgX1 PAM	Kir21 inh	MrgX1 allo conf	HEK293 Ca flux	HEK293 Ca counter	HEK293 Ca cntr2
Cc1cccc(C)c1N=Cc1c(O)n(-c2nccs2)c(=O)c2ccccc12	i	i	i	i	i	0.82	·	·	·	·
CC(=O)N1CCc2cc(Br)cc(S(=O)(=O)NCCN3CCCCC3C)c21 (centres undefined)	i	i	i	i	9.1*	-0.51	i	i	i	i
Cc1ccc(-c2csc(NC(=O)c3cccc(C)c3)c2C(=O)O)cc1	i	i	i	i	6.6*	0.33	i	i	i	i
Cc1ccc(NC(=O)c2cccs2)cc1NC(=O)c1cccnc1	i	i	i	i	i	-2.4	·	·	·	·
CCOCC(=O)Nc1ccc(S(=O)(=O)NCC2CCCO2)cc1 (centres undefined)	i	i	i	i	11*	0.42	i	i	i	i
O=C(NCC(c1ccco1)N1CCN(c2ccccc2)CC1)c1cccs1 (centres undefined)	i	i	i	i	i	0.55	·	·	·	·
CC(NC(=O)Nc1ccc(Br)cc1)C(C)(C)C (centres undefined)	i	i	i	i	7.8*	-0.55	i	i	i	i
COC(=O)/C(=C\c1ccc2c(c1)c1ccccc1n2C)NC(=O)c1ccccc1	i	i	i	i	i	-0.38	·	·	·	·
CCc1ccc(C(N)=S)cc1	i	i	i	i	9*	-0.06	i	i	i	i
CCc1ccc(OCCNC(=O)OCc2ccccc2)cc1	i	i	i	i	i	0.04	·	·	·	·
CCc1cc2ccc(OC)cc2nc1SCC(=O)N1CCN(C(=O)c2ccco2)CC1	i	i	i	i	6.6*	-2.9	i	i	i	i
COCc1cc(=O)[nH]c(/N=C(\N)Nc2ccccc2C)n1	i	i	i	i	21*	0.22	i	i	i	i
COc1cccc(CNc2ccc(F)c(Cl)c2)c1O	i	i	i	i	27*	0	13%*	i	i	i
